OXTR ag = agonists of human oxytocin receptor. P30559. CHO-OTR cells, Fluo-8 calcium fluorescence; normalized: DMSO 0%, oxytocin 100%. activation, % at 3 µM. 320,000 tested, 0.32% active;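 active = activation above the mean of all tested compounds plus 3 SD, cutoff set per screening run, cut at about 20% in these data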;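 note: peak over basal fluorescence ratio from a 100 s FLIPR kinetic read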
zfTRPN1 agonist = agonists of zebrafish TRPN1 channel | HEK293 zebrafish TRPN1-YFP, Fluo-8 calcium fluorescence; 100% = response to 87 µM carbachol | activation, % at 3 µM | 220,000 tested, 0.18% active | AID 1424;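 active = activation above its plate's cutoff, the mean activation of test wells on that plate plus 3 SD, cut at about 19% in these data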;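 note: 0% = DMSO alone and 100% = 87 µM carbachol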
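Material – zebrafish TRPN1-YFP in HEK293 cells · Doses – 3 µM single point · Schedule – dye 1 h 37 °C plus 30 min RT · Signal – Fluo-8 calcium fluorescence, excitation 470-495 nm, emission 515-575 nm · Read-out – % activation versus carbachol response · Control set – carbachol high, DMSO low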
TRPML3 ag = agonists of human TRPML3 channel | activation, % at 3 µM | 220,000 tested, 0.29% active | HEK293 TRPML3-YFP, Fluo-8 calcium fluorescence; 100% = the carbachol control signal | Q8TDD5;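 active = activation above its plate's cutoff, the mean activation of the plate's test wells plus 3 SD, cut at about 12% in these data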;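 note: 0% = DMSO only wells and 100% = carbachol wells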
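Test system: HEK293 cells stably carrying human TRPML3-YFP; Doses: single dose, 3 µM final nominal compound, 0.3% DMSO final; Schedule: dye loading 1 h 37 °C then 30 min ambient, 125 s read; Technique: Fluo-8 calcium fluorescence; Benchmarks: high control carbachol 87 µM, low control DMSO.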
OXTR potentiate = potentiators of human oxytocin receptor; CHO-OTR cells, Fluo-8 calcium fluorescence, potentiator mode; 0% = oxytocin EC15, 100% = EC100; activation, % at 3 µM; 320,000 tested, 0.061% active;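 active = activation above that plate's cutoff, the mean activation of tested compounds plus 3 SD, cut at about 6.6% in these data, passing the limit was not always enough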;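 note: 100% uses oxytocin at 75 nM as the full agonist control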
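assay system = CHO-OTR cells, human receptor | schedule = compound 6 min at room temperature before oxytocin, 100 s read | detection = Fluo-8 intracellular calcium fluorescence, ex 470-495, em 515-575 nm | evaluation = normalized max/min fluorescence ratio, % activation | control set = EC15 oxytocin alone as 0%, 75 nM oxytocin (EC100) as 100%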
V1aR counter = counter-screen for oxytocin receptor agonists: human V1a receptor agonists; P37288; CHO-V1R cells, Fluo-8 calcium fluorescence, agonist mode; 0% DMSO, 100% 3 nM vasopressin; activation, % at 3 µM; 320,000 tested, 0.25% active;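 active = activation above the mean activation of all tested compounds plus 3 SD, per screening run, cut at about 20% in these data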;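 note: signal is peak over basal fluorescence ratio across a 100 second FLIPR read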
Target sequence (P37288 whole entry, looked up): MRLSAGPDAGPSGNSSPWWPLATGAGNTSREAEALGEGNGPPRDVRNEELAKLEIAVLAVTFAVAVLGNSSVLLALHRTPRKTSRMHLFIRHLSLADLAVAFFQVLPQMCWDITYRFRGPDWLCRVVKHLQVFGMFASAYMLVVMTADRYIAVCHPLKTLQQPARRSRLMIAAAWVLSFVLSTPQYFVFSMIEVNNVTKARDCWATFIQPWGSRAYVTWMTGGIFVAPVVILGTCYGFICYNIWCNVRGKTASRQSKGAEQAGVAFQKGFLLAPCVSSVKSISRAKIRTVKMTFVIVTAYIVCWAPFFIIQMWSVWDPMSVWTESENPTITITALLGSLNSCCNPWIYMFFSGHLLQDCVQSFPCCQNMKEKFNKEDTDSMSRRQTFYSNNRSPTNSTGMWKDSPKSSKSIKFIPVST
TRPN1 ag 2 = zebrafish TRPN1 agonism as TRPML3 agonist counter-screen. shares compounds with TRPML3 ag. HEK293 zebrafish TRPN1-YFP, Fluo-8 calcium fluorescence; scaled: carbachol wells 100%, DMSO wells 0%. activation, % at 3 µM. 310 tested, 10% active. AID 1525;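 active = mean activation over replicates above a set limit taken from the earlier TRPN1 channel primary screen, cut at about 19% in these data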;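 note: 100% = carbachol and 0% = 0.3% DMSO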
TRPML3 ag conf = confirmation of human TRPML3 channel agonists. shares compounds with TRPML3 ag. HEK293 TRPML3-YFP, Fluo-8 calcium fluorescence; 100% set by carbachol, 0% by DMSO. activation, % at 3 µM. 310 tested, 80% active. AID 1526;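 active = activation above a set limit derived from the earlier primary screen, cut at about 12% in these data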
The depositor's hits bear a star; nt = no result given. In the library only some 0.55% were active in any assay of this set; here they are far more common.

SMILES | OXTR ag | zfTRPN1 agonist | TRPML3 ag | OXTR potentiate | V1aR counter | others
Cc1cc(C)c(C(=O)c2ccc(C(=O)N(C(C)C)C(C)C)cc2)c(C)c1 | -2 | -2 | 18* | -7 | -2 | TRPN1 ag 2=4;TRPML3 ag conf=74*
COc1ccc2[nH]c3c(NCCC4=CCCCC4)ncnc3c2c1 | nt | 20* | 9 | nt | nt
Cc1ccc(N/C(N)=N/c2nc(C)cc(C)n2)cc1 | 7 | 9 | 15* | -12 | 7 | TRPN1 ag 2=31*;TRPML3 ag conf=20*
O=S(=O)(Nc1ccccc1N1CCCCC1)c1cccs1 | -4 | -2 | 14* | -1 | -2 | TRPN1 ag 2=-2;TRPML3 ag conf=33*
CN(C)/C=N/NC(=O)c1ccc(Cl)cc1 | 0 | 34* | 46* | -1 | 1
Cc1onc(-c2ccccc2)c1C(=O)NNC(=S)NC(=O)c1ccc(Cl)cc1Cl | 102* | 7 | 2 | -12 | 102*
CN(C)c1ccc(/C=C/C(=O)c2ccc3c(c2)OCO3)cc1 | 75* | nt | nt | -12 | 77*
COc1ccc(/C(N)=N/OC(=O)CN(C)S(=O)(=O)c2ccccc2)cc1 | nt | 4 | 106* | nt | nt | TRPN1 ag 2=2;TRPML3 ag conf=40*
Cc1ccc(S(=O)(=O)N2CCC(C)CC2)cc1[N+](=O)[O-] | nt | -1 | 93* | nt | nt | TRPN1 ag 2=1;TRPML3 ag conf=87*
O=C(c1ccccc1)c1ccc(O)cc1O | 24* | 18 | 18* | -7 | 30* | TRPN1 ag 2=11;TRPML3 ag conf=8
Cc1cc(N2CCCC2)ccc1/C=C1\NC(=S)N(C)C1=O | 54* | 14 | 9 | -20 | 49*
CCN(CC)c1ccc2cc(-c3nnc(-c4ccccc4)o3)c(=O)oc2c1 | 42* | 19 | 12* | -17 | 50* | TRPN1 ag 2=248*;TRPML3 ag conf=177*
CCC(C(=O)Nc1c2c(nn1C(C)(C)C)CS(=O)(=O)C2)c1ccccc1 (centres undefined) | -1 | nt | nt | 0 | 1
N#C/C(=N/Nc1ccccc1[N+](=O)[O-])C(N)=S | 20 | 13 | 12* | -19 | 15 | TRPN1 ag 2=20*;TRPML3 ag conf=8
O=C(C1=COCCO1)N1CCN(c2nc3ccc([N+](=O)[O-])cc3s2)CC1 | 3 | nt | nt | 2 | 3
Cc1nonc1C1CCCN1Cc1cn[nH]c1-c1ccc2c(c1)OCO2 (centres undefined) | -1 | 0 | 0 | -16 | 1
CCn1c(SCC(=O)Nc2ccc(C)cc2)nc(O)cc1=O | 0 | 1 | 1 | -10 | 0
CN(CCOc1ccccc1)c1ccc(S(=O)(=O)N2CCCCC2)cn1 | -2 | 0 | 26* | -8 | -1 | TRPN1 ag 2=0;TRPML3 ag conf=52*
Nc1ncccc1C(=O)OCC(=O)NC1CCCCCC1 | 0 | nt | nt | -6 | 1
COc1ccc(C(=O)OCCOc2ccccc2C(C)=O)c(O)c1 | 0 | 1 | 1 | -6 | 0
CC(C)[C@H](NC(=O)c1ccco1)C(=O)OCC(=O)NC12CC3CC(CC(C3)C1)C2 | -2 | 2 | 0 | -20 | -1
O=S(=O)(c1ccc(Cl)c2ccccc12)N1CCCC1 | -2 | -3 | 9 | -1 | -1
CC1=CC(C)(C)N(C(=O)CN2C(=O)c3ccccc3C2=O)c2ccccc21 | -2 | -1 | 67* | 0 | -1 | TRPN1 ag 2=2;TRPML3 ag conf=92*
Cc1cc(N2CCOCC2)nc(NCc2ccccc2)n1 | 16 | 14 | 16* | -12 | 10 | TRPN1 ag 2=21*;TRPML3 ag conf=15*
CC(=O)Nc1ccc(Sc2ncccc2C(=O)Nc2cc(Cl)cc(Cl)c2)cn1 | 4 | 2 | 1 | -6 | 3
SMILES | OXTR ag | zfTRPN1 agonist | TRPML3 ag | OXTR potentiate | V1aR counter | others
O=c1cc(C(F)(F)F)[nH]c2c(C(F)(F)F)cccc12 | 16 | 5 | 15* | -19 | 14 | TRPN1 ag 2=29*;TRPML3 ag conf=13*
O=c1oc2ccc3ccccc3c2cc1-c1nnc(-c2ccccc2)o1 | 1 | 3 | 1 | -8 | 0
CCc1ccc(S(=O)(=O)Nc2ccc(O)c3c(=O)cc(-c4ccccc4Cl)oc23)cc1 | -2 | nt | nt | -12 | -2
CN1CCN(C(=O)C2CCCCC2C(=O)O)CC1 (centres undefined) | 2 | 1 | 1 | 9 | 1
Cc1cccc(CC2CC(=O)N(C3CCCCC3)C2=O)c1 (centres undefined) | -1 | 0 | 13* | 2 | -1 | TRPN1 ag 2=-1;TRPML3 ag conf=66*
CCN(CC)C(=O)CSc1ccc(C(F)(F)F)cc1[N+](=O)[O-] | -2 | 0 | 1 | -2 | -1
O=c1cc(C(F)(F)F)[nH]c2ccc(OC(F)(F)F)cc12 | 16 | 17 | 12* | -21 | 9 | TRPN1 ag 2=26*;TRPML3 ag conf=9
C/C(=N\NC(=O)c1cc(O)ccc1O)c1cccc(NC(=O)c2cccc(Cl)c2)c1 | 0 | nt | nt | -10 | 0
Cc1ccc(N2C(S)=C(C#N)C(=O)NC2c2ccco2)cc1 (centres undefined) | 0 | 1 | 1 | 0 | 1
COc1ccc(CSc2nnnn2C)cc1[N+](=O)[O-] | 0 | 1 | 0 | -10 | 0
O=C(c1ccccc1)c1ccc(C(=O)N2CCCC(C(F)(F)F)C2)cc1 (centres undefined) | -2 | nt | nt | -15 | 0
CN(C)S(=O)(=O)Nc1ccccn1 | 2 | 1 | 0 | -1 | 0
C/C(=N\NC(N)=S)c1cc(-c2ccccc2)c(-c2ccccc2)s1 | -2 | nt | nt | -10 | 1
CCOc1cc(S(=O)(=O)N2CCCCCC2)ccc1F | -1 | -1 | 15* | -7 | -1 | TRPN1 ag 2=0;TRPML3 ag conf=22*
O=C(NCc1ccco1)c1ccccc1NS(=O)(=O)c1ccc(Cl)s1 | 12 | 2 | 3 | -9 | 8
CC(=O)Nc1sc2c(c1-c1nc3ccccc3s1)CCN(C(C)C)C2 | 1 | 24* | 9 | -3 | 1
COc1ccccc1OCC(=O)Nc1ccncc1 | 4 | nt | nt | 3 | 2
Cc1ccc(S(=O)(=O)N(C)c2ccccc2)cc1 | -2 | -2 | 17* | -8 | -2 | TRPN1 ag 2=-2;TRPML3 ag conf=7
O=C(CNCc1ccc(Cl)cc1)Nc1ccc(C(=O)N2CCCCC2)cc1 | 5 | nt | nt | -2 | 5
O=C1c2ccccc2C(=O)N1Cc1ccc2c(c1)OCO2 | 0 | -1 | 0 | -6 | 0
Cc1nnc(SCC(=O)N(CC(C)C)C2CCS(=O)(=O)C2)s1 (centres undefined) | 0 | nt | nt | -2 | 0

Source: PubChem
